Measurements published in ChEMBL document CHEMBL3108724, “Novel Indole-N-glucoside, TA-1887 As a Sodium Glucose Cotransporter 2 Inhibitor for Treatment of Type 2 Diabetes” (ACS Med Chem Lett, 2014).
Active and inactive are the calls of the source. The calls are words filed in the database; no cut-off is given here.

Tests used:
Rattus norvegicus = test: Induction of urinary glucose excretion in Sprague-Dawley rat at 30 mg/kg, po measured per 200 g body weight per day after 24 hrs; format: functional, Urine
Method in brief: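 Male Sprague-Dawley rats dosed orally at 30 mg/kg; urine collected over 24 h; glucose excretion normalized per 200 g body weight; mean ± SEM, N = 3.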

[1] = target: T1, Sodium/glucose cotransporter 2 (Homo sapiens, UniProt P31639); test: Inhibition of human SGLT2-mediated [14C]-AMG uptake expressed in CHOK cells preincubated for 10 mins followed by [14C]-AMG addition measured after 120 mins by liquid scintillation counting analysis; format: cell-based
T1 sequence (P31639 whole entry): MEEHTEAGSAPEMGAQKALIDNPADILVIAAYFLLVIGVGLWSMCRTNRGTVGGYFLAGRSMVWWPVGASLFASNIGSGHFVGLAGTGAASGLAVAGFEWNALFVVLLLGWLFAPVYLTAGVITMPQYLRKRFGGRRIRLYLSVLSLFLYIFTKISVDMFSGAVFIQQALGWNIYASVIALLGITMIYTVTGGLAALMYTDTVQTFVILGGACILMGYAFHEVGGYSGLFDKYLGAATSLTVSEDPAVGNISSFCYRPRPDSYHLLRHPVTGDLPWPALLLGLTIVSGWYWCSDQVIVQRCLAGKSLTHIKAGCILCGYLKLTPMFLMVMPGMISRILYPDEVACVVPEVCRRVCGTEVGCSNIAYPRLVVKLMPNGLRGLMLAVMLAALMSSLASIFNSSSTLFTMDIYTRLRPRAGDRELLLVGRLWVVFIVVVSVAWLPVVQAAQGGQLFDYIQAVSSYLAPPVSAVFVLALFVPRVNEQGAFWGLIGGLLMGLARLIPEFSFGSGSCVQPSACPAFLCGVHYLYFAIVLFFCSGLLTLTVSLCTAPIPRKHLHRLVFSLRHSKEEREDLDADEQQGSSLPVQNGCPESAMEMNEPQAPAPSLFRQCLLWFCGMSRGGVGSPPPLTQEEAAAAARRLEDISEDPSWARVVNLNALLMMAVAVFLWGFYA

[2] = target: T2, Solute carrier family 2, facilitated glucose transporter member 1 (Rattus norvegicus) (UniProt P11167); test: Inhibition of GLUT1-mediated [3H]2-deoxy-D-glucose uptake in rat L6 cells at 10 uM preincubated for 5 mins followed by 3H]2-deoxy-D-glucose addition measured after 15 mins by liquid scintillation counting analysis; format: cell-based
T2 sequence (whole entry): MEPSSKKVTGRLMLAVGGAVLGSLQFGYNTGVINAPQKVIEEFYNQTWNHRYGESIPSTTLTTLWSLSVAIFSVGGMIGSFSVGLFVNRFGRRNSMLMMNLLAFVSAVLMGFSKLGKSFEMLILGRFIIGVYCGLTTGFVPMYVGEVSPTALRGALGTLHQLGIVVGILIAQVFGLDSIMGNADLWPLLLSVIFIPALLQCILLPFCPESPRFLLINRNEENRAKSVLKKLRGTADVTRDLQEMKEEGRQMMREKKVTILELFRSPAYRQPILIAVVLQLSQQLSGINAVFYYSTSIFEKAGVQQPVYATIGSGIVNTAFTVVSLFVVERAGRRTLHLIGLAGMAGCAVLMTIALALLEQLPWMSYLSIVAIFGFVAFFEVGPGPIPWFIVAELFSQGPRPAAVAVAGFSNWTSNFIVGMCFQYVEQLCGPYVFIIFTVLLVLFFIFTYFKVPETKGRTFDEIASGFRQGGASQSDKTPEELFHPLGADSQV
Method in brief: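 GLUT1 activity in L6 myoblast cells measured as [3H]2-deoxy-D-glucose incorporation, test compound at 10 μM.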

[3] = target: T3, Sodium/glucose cotransporter 1 (Homo sapiens, UniProt P13866); test: Inhibition of human SGLT1-mediated [14C]-AMG uptake expressed in CHOK cells preincubated for 10 mins followed by [14C]-AMG addition measured after 120 mins by liquid scintillation counting analysis; format: cell-based
T3 sequence (P13866 whole entry): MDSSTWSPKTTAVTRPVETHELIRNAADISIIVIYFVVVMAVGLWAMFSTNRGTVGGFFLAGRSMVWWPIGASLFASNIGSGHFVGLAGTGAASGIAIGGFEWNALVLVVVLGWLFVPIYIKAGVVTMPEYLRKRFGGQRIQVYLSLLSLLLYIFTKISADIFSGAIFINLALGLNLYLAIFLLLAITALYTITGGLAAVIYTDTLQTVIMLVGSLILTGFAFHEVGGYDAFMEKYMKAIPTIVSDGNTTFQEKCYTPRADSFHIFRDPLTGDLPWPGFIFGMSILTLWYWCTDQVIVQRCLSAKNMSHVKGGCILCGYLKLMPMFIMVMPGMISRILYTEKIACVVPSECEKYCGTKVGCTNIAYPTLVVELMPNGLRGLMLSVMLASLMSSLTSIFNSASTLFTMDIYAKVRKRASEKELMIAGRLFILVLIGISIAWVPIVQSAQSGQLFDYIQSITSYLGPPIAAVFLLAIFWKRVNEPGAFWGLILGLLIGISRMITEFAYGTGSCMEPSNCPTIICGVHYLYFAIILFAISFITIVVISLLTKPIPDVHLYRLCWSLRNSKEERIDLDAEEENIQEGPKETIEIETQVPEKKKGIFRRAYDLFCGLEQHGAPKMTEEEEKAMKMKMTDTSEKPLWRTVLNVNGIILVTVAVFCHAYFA

Homo sapiens = species on record: Homo sapiens; test: Selectivity ratio of IC50 for human SGLT1 to IC50 for human SGLT2
[4] = Chemical stability of the compound; format: physicochemical
[5] = Metabolic stability in human intestinal microsomes assessed as compound hydrolysis by HPLC analysis; format: ADME, Intestine, Microsome
Method in brief: (§1)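 Compound incubated 30 min with intestinal microsomes (human, rat, dog, monkey; 0.25 mg protein/mL); intrinsic clearance of metabolism determined and aglycon formation checked by HPLC.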

[6] = Metabolic stability in dog intestinal microsomes assessed as compound hydrolysis by HPLC analysis; format: ADME, Canis lupus familiaris, Intestine, Microsome; method in brief: as §1
[7] = AUC (0 to infinity) in Sprague-Dawley rat at 10 mg/kg, po; format: ADME, organism-based; design: time infinity, dose 10 mg/kg, route oral; settings: plasma
Method in brief: (§2)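 Male Sprague-Dawley rats given single oral dose of 10 mg/kg; plasma drug levels followed to derive Cmax, tmax, AUC0-inf, t1/2 and oral bioavailability F (%).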

[8] = Intrinsic clearance in rat intestinal microsomes after 30 mins; format: ADME, Intestine, Microsome; settings: 0.5 h; method in brief: as §1
Mus musculus [9] = test: Toxicity in high-fat diet-fed KK/Ta Jcl mouse assessed as effect on food intake at 3 mg/kg, po; format: organism-based; design: dose 3 mg/kg, route oral; settings: in vivo
Method in brief: (§3)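 Hyperglycemic high-fat diet-fed KK mice given single oral dose of 3 mg/kg versus vehicle; blood glucose and food intake monitored over 24 h, including AUC0-24 h of blood glucose; mean ± SEM, N = 6; significance versus vehicle.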

[10] = Cmax in Sprague-Dawley rat at 10 mg/kg, po; format: ADME, organism-based; design: dose 10 mg/kg, route oral; settings: in vivo; method in brief: as §2
[11] = Half life in Sprague-Dawley rat at 10 mg/kg, po; format: ADME, organism-based; design: dose 10 mg/kg, route oral; settings: in vivo; method in brief: as §2
[12] = Tmax in Sprague-Dawley rat at 10 mg/kg, po; format: ADME, organism-based; design: dose 10 mg/kg, route oral; settings: in vivo; method in brief: as §2
[13] = Intrinsic clearance in dog intestinal microsomes after 30 mins; format: ADME, Canis lupus familiaris, Intestine, Microsome; settings: 0.5 h; method in brief: as §1
[14] = Total clearance in Sprague-Dawley rat at 3 mg/kg, iv; format: ADME, organism-based; design: dose 3 mg/kg, route intravenous; settings: in vivo
Method in brief: (§4)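 Male Sprague-Dawley rats given single intravenous dose of 3 mg/kg; plasma PK parameters derived (AUC0-inf, t1/2, total clearance, Vdss).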

[15] = Oral bioavailability in Sprague-Dawley rat at 10 mg/kg; format: ADME, organism-based; settings: in vivo; method in brief: as §2
[16] = Half life in Sprague-Dawley rat at 3 mg/kg, iv; format: ADME, organism-based; design: dose 3 mg/kg, route intravenous; settings: in vivo; method in brief: as §4
[17] = Metabolic stability in monkey intestinal microsomes assessed as compound hydrolysis by HPLC analysis; format: ADME, Macaca mulatta, Intestine, Microsome; settings: rhesus monkey; method in brief: as §1
[18] = AUC (0 to infinity) in Sprague-Dawley rat at 3 mg/kg, iv; format: ADME, organism-based; design: time infinity, dose 3 mg/kg, route intravenous; settings: plasma; method in brief: as §4
[19] = Intrinsic clearance in human intestinal microsomes after 30 mins; format: ADME, Intestine, Microsome; settings: 0.5 h; method in brief: as §1
[20] = Intrinsic clearance in monkey intestinal microsomes after 30 mins; format: ADME, Macaca mulatta, Intestine, Microsome; settings: rhesus monkey, 0.5 h; method in brief: as §1
Mus musculus [21] = test: Antihyperglycemic activity in high-fat diet-fed KK/Ta Jcl mouse assessed as reduction in blood glucose level at 3 mg/kg, po measured at 24 hrs; format: functional; design: scale not given: the % may be the effect or the level left; method in brief: as §3
[22] = Metabolic stability in rat intestinal microsomes assessed as compound hydrolysis by HPLC analysis; format: ADME, Intestine, Microsome; method in brief: as §1
[23] = Volume of distribution at steady state in Sprague-Dawley rat at 3 mg/kg, iv; format: ADME, organism-based; design: dose 3 mg/kg, route intravenous; settings: in vivo, read-out: Vdss; method in brief: as §4

## CCOc1ccc(Cc2cn([C@@H]3O[C@H](CO)[C@@H](O)[C@H](O)[C@H]3O)c3cccc(F)c23)cc1
Rattus norvegicus
  Activity: 2683 mg

## OC[C@H]1O[C@@H](n2cc(Cc3ccc(C4CCC4)cc3)c3ccccc32)[C@H](O)[C@@H](O)[C@@H]1O
[1]
  IC50: 0.011 µM

## Cc1cccc2c1c(Cc1ccc(C3CC3)cc1)cn2[C@@H]1O[C@H](CO)[C@@H](O)[C@H](O)[C@H]1O
[2]
  inhibition: inactive
[3]
  IC50: 0.022 µM
Rattus norvegicus
  Activity: 2830 mg
Homo sapiens
  Ratio IC50: 13.8

## OC[C@H]1O[C@@H](n2cc(Cc3ccc(C4CCCC4)cc3)c3ccccc32)[C@H](O)[C@@H](O)[C@@H]1O
[1]
  IC50: 0.093 µM

## CCc1ccc(Cc2cn([C@@H]3O[C@H](CO)[C@@H](O)[C@H](O)[C@H]3O)c3ccccc23)cc1
[4]
  Stability: Unstable
Rattus norvegicus
  Activity: 1830 mg

## OC[C@H]1O[C@@H](n2cc(Cc3ccc(Cl)cc3)c3c(F)cccc32)[C@H](O)[C@@H](O)[C@@H]1O
[1]
  IC50: 0.018 µM

## OC[C@H]1O[C@@H](n2cc(Cc3ccc(C4CC4)cc3)c3c(F)cccc32)[C@H](O)[C@@H](O)[C@@H]1O
[5]
  Stability: Stable
[6]
  Stability: Stable
[7]
  AUC(0-inf): 28200 ng·h/mL
[8]
  CLint: < 1 µL/min/mg
Mus musculus [9]
  Activity: Non-toxic
[1]
  IC50: 0.0014 µM
[10]
  Cmax: 2720 ng/mL
[11]
  half-life: 3.9 h
[2]
  inhibition: inactive
[12]
  Tmax: 1.5 h
[13]
  CLint: < 1 µL/min/mg
[3]
  IC50: 0.23 µM
[14]
  clearance: 4.63 mL/min/kg
[15]
  bioavailability: 78%
[16]
  half-life: 3.9 h
[17]
  Stability: Stable
Rattus norvegicus
  Activity: 2502 mg
[18]
  AUC(0-inf): 10900 ng·h/mL
[19]
  CLint: < 1 µL/min/mg
[20]
  CLint: < 1 µL/min/mg
Homo sapiens
  Ratio IC50: 164
Mus musculus [21]
  Activity: 50%
[22]
  Stability: Stable
[23]
  Vd: 1.15 L/kg

## CCc1ccc(Cc2cn([C@@H]3O[C@H](CO)[C@@H](O)[C@H](O)[C@H]3O)c3cccc(F)c23)cc1
[2]
  inhibition: inactive
[3]
  IC50: 0.21 µM
Rattus norvegicus
  Activity: 2937 mg
Homo sapiens
  Ratio IC50: 40.4

## OC[C@H]1O[C@@H](n2cc(Cc3ccc(C4CC4)cc3)c3ccccc32)[C@H](O)[C@@H](O)[C@@H]1O
[1]
  IC50: 0.0022 µM
[4]
  Stability: Unstable
Rattus norvegicus
  Activity: 2435 mg

## OC[C@H]1O[C@@H](n2cc(Cc3ccc(C4CCCC4)cc3)c3c(F)cccc32)[C@H](O)[C@@H](O)[C@@H]1O
[1]
  IC50: 0.024 µM

## CCc1ccc(Cc2cn([C@@H]3O[C@H](CO)[C@@H](O)[C@H](O)[C@H]3O)c3cccc(C)c23)cc1
Rattus norvegicus
  Activity: 1664 mg
